# Reference: ChEMBL document CHEMBL5058577, “EUbOPEN Chemogenomics Library 2 (Multiplex)” (2022)
# Tested on: Fibroblast
# Assay: Multiplex assay against human fibroblast
# Format: toxicity, cell-based
# Summary of the method: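 Hoechst33342, BioTracker Green Microtubule Cytoskeleton Dye, MitoTracker Red and Annexin V Alexa Fluor 680 were added to live cells at seeding, and imaging on a CQ1 microscope at 37°C and 5% CO2 followed compound addition. Gating by CellPathfinder machine learning separated cells into Hoechst high-intensity objects or normal cells, then normal cells into healthy, pyknosed or fragmented nuclei, then pyknosed cells into mitotic or apoptotic. Per cents of healthy-nucleus cells are reported for the tubulin, mitochondrial-mass and membrane-permeability phenotypes.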
# [1] = 12 h, 1 µM, compound concentration 1 uM, replicate 1
# [2] = 12 h, 1 µM, compound concentration 1 uM, replicate 2
# [3] = 12 h, 10 µM, compound concentration 10 uM, replicate 1
# [4] = 12 h, 10 µM, compound concentration 10 uM, replicate 2
# [5] = 24 h, 1 µM, compound concentration 1 uM, replicate 1
# [6] = 24 h, 1 µM, compound concentration 1 uM, replicate 2
# [7] = 24 h, 10 µM, compound concentration 10 uM, replicate 1
# [8] = 24 h, 10 µM, compound concentration 10 uM, replicate 2
# [9] = 48 h, 1 µM, compound concentration 1 uM, replicate 1
# [10] = 48 h, 1 µM, compound concentration 1 uM, replicate 2
# [11] = 48 h, 10 µM, compound concentration 10 uM, replicate 1
# [12] = 48 h, 10 µM, compound concentration 10 uM, replicate 2
compound,measurement,setting,value
Cc1ccc(OCC(O)C(C)NC(C)C)c2c1CCC2.Cl (stereo unspecified),Population Apoptotic (%),[1],36%
same,Population Fragmented Nuclei (%),[1],10%
same,Population Healthy Nuclei (%),[1],68%
same,Population Hoechst High Intensity Objects (%),[1],0%
same,Population Membrane Permeable-Phenotype (%),[1],0%
same,Population Mitochondria Different-Phenotype (%),[1],3%
same,Population Mitotic Cells (%),[1],63%
same,Population Normal (%),[1],99%
same,Population Pyknosed Nuclei (%),[1],20%
same,Population Tubulin-Different-Phenotype (%),[1],26%
same,Total Cell Count,[1],159
same,Population Apoptotic (%),[2],28%
same,Population Fragmented Nuclei (%),[2],17%
same,Population Healthy Nuclei (%),[2],55%
same,Population Hoechst High Intensity Objects (%),[2],9%
same,Population Membrane Permeable-Phenotype (%),[2],4%
same,Population Mitochondria Different-Phenotype (%),[2],7%
same,Population Mitotic Cells (%),[2],71%
same,Population Normal (%),[2],90%
same,Population Pyknosed Nuclei (%),[2],27%
same,Population Tubulin-Different-Phenotype (%),[2],50%
same,Total Cell Count,[2],210
same,Population Apoptotic (%),[3],47%
same,Population Fragmented Nuclei (%),[3],39%
same,Population Healthy Nuclei (%),[3],47%
same,Population Hoechst High Intensity Objects (%),[3],1%
same,Population Membrane Permeable-Phenotype (%),[3],0%
same,Population Mitochondria Different-Phenotype (%),[3],12%
same,Population Mitotic Cells (%),[3],52%
same,Population Normal (%),[3],98%
same,Population Pyknosed Nuclei (%),[3],12%
same,Population Tubulin-Different-Phenotype (%),[3],52%
same,Total Cell Count,[3],138
same,Population Apoptotic (%),[4],25%
same,Population Fragmented Nuclei (%),[4],33%
same,Population Healthy Nuclei (%),[4],50%
same,Population Hoechst High Intensity Objects (%),[4],2%
same,Population Membrane Permeable-Phenotype (%),[4],7%
same,Population Mitochondria Different-Phenotype (%),[4],17%
same,Population Mitotic Cells (%),[4],74%
same,Population Normal (%),[4],97%
same,Population Pyknosed Nuclei (%),[4],16%
same,Population Tubulin-Different-Phenotype (%),[4],54%
same,Total Cell Count,[4],168
same,Population Apoptotic (%),[5],57%
same,Population Fragmented Nuclei (%),[5],11%
same,Population Healthy Nuclei (%),[5],74%
same,Population Hoechst High Intensity Objects (%),[5],0%
same,Population Membrane Permeable-Phenotype (%),[5],4%
same,Population Mitochondria Different-Phenotype (%),[5],5%
same,Population Mitotic Cells (%),[5],42%
same,Population Normal (%),[5],100%
same,Population Pyknosed Nuclei (%),[5],13%
same,Population Tubulin-Different-Phenotype (%),[5],30%
same,Total Cell Count,[5],154
same,Population Apoptotic (%),[6],20%
same,Population Fragmented Nuclei (%),[6],27%
same,Population Healthy Nuclei (%),[6],46%
same,Population Hoechst High Intensity Objects (%),[6],15%
same,Population Membrane Permeable-Phenotype (%),[6],1%
same,Population Mitochondria Different-Phenotype (%),[6],8%
same,Population Mitotic Cells (%),[6],80%
same,Population Normal (%),[6],84%
same,Population Pyknosed Nuclei (%),[6],26%
same,Population Tubulin-Different-Phenotype (%),[6],52%
same,Total Cell Count,[6],201
same,Population Apoptotic (%),[7],35%
same,Population Fragmented Nuclei (%),[7],39%
same,Population Healthy Nuclei (%),[7],49%
same,Population Hoechst High Intensity Objects (%),[7],1%
same,Population Membrane Permeable-Phenotype (%),[7],1%
same,Population Mitochondria Different-Phenotype (%),[7],13%
same,Population Mitotic Cells (%),[7],64%
same,Population Normal (%),[7],98%
same,Population Pyknosed Nuclei (%),[7],11%
same,Population Tubulin-Different-Phenotype (%),[7],63%
same,Total Cell Count,[7],151
same,Population Apoptotic (%),[8],36%
same,Population Fragmented Nuclei (%),[8],35%
same,Population Healthy Nuclei (%),[8],50%
same,Population Hoechst High Intensity Objects (%),[8],5%
same,Population Membrane Permeable-Phenotype (%),[8],4%
same,Population Mitochondria Different-Phenotype (%),[8],14%
same,Population Mitotic Cells (%),[8],63%
same,Population Normal (%),[8],94%
same,Population Pyknosed Nuclei (%),[8],13%
same,Population Tubulin-Different-Phenotype (%),[8],65%
same,Total Cell Count,[8],168
same,Population Apoptotic (%),[9],64%
same,Population Fragmented Nuclei (%),[9],16%
same,Population Healthy Nuclei (%),[9],71%
same,Population Hoechst High Intensity Objects (%),[9],4%
same,Population Membrane Permeable-Phenotype (%),[9],0%
same,Population Mitochondria Different-Phenotype (%),[9],1%
same,Population Mitotic Cells (%),[9],35%
same,Population Normal (%),[9],95%
same,Population Pyknosed Nuclei (%),[9],11%
same,Population Tubulin-Different-Phenotype (%),[9],23%
same,Total Cell Count,[9],155
same,Population Apoptotic (%),[10],34%
same,Population Fragmented Nuclei (%),[10],37%
same,Population Healthy Nuclei (%),[10],42%
same,Population Hoechst High Intensity Objects (%),[10],11%
same,Population Membrane Permeable-Phenotype (%),[10],5%
same,Population Mitochondria Different-Phenotype (%),[10],8%
same,Population Mitotic Cells (%),[10],65%
same,Population Normal (%),[10],88%
same,Population Pyknosed Nuclei (%),[10],20%
same,Population Tubulin-Different-Phenotype (%),[10],60%
same,Total Cell Count,[10],196
same,Population Apoptotic (%),[11],71%
same,Population Fragmented Nuclei (%),[11],35%
same,Population Healthy Nuclei (%),[11],50%
same,Population Hoechst High Intensity Objects (%),[11],1%
same,Population Membrane Permeable-Phenotype (%),[11],0%
same,Population Mitochondria Different-Phenotype (%),[11],9%
same,Population Mitotic Cells (%),[11],28%
same,Population Normal (%),[11],98%
same,Population Pyknosed Nuclei (%),[11],13%
same,Population Tubulin-Different-Phenotype (%),[11],68%
same,Total Cell Count,[11],155
same,Population Apoptotic (%),[12],60%
same,Population Fragmented Nuclei (%),[12],39%
same,Population Hoechst High Intensity Objects (%),[12],7%
same,Population Membrane Permeable-Phenotype (%),[12],5%
same,Population Mitochondria Different-Phenotype (%),[12],10%
same,Population Mitotic Cells (%),[12],40%
same,Population Normal (%),[12],92%
same,Population Pyknosed Nuclei (%),[12],10%
same,Population Tubulin-Different-Phenotype (%),[12],63%
same,Total Cell Count,[12],157
